Measured values as given in ChEMBL document CHEMBL2331226, “Antiproliferative and antiplasmodial dimeric phloroglucinols from Mallotus oppositifolius from the Madagascar Dry Forest (1)” (J Nat Prod, 2013).
Calls of active or inactive are those of the source. The calls are words filed in the database; no cut-off is given here.

Experiments:
Plasmodium falciparum [1] = assay: Gametocytocidal antimalarial activity against chloroquine-sensitive Plasmodium falciparum NF54 late gametocyte stage after 72 hrs by alamar blue assay; format: functional, organism-based; conditions: NF54, 72 h
How it was run: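 Stage V gametocytes came from NF54 cultures kept at 37 °C in 5% O2, 5% CO2 and […]. Asexual stages were cleared with 5% sorbitol for four days from day 9, and gametocytes were purified on day 13 over NycoPrep 1.077. 30,000–50,000 gametocytes per well were incubated with drug for 72 h in low O2. AlamarBlue was then added for 24 h (ex 540/em 585 nm). IC50 from dose-response fit; two independent determinations in duplicate, ± S.E.M.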

Plasmodium falciparum [2] = assay: Antimalarial activity against chloroquine/mefloquine-resistant Plasmodium falciparum Dd2 intraerythrocytic stage after 72 hrs by SYBR green I dye based assay; format: functional, organism-based; conditions: for IC50: Plasmodium falciparum, Dd2, 72 h
A2780 = assay: Cytotoxicity against human A2780 cells; format: functional, cell-based
Plasmodium falciparum [3] = assay: Cytocidal antimalarial activity against chloroquine/mefloquine-resistant Plasmodium falciparum Dd2 intraerythrocytic stage; format: functional; conditions: read-out: LD50 (the source's name)
How it was run: (§1)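 Killing of intraerythrocytic stages measured by a rapid cytocidal assay, per an earlier report. LD50 values are the mean of three replicate determinations ± S.E.M.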

Plasmodium falciparum [4] = assay: Antimalarial activity against chloroquine-sensitive Plasmodium falciparum NF54 early gametocyte stage assessed as reduction in occurrence of asexual intraerythrocytic stages after 13 days at 0.76 uM by microscopy; format: functional, organism-based
How it was run: (§2)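 NF54 cultures at 0.75% parasitemia and 1% hematocrit were grown 13 days with or without drug in 24-well plates, humidified, at 37 °C under low oxygen. Plain or drug-supplemented medium was replaced on days 4, 6, 8 and 9-12. On day 13, asexual and sexual parasitaemia were counted on Giemsa-stained smears. Controls were untreated and 0.5% DMSO vehicle. Two independent experiments.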

Plasmodium falciparum [5] = assay: Antimalarial activity against chloroquine-sensitive Plasmodium falciparum NF54 early gametocyte stage assessed as reduction in occurrence of gametocyte stages after 13 days at 0.76 uM by microscopy; format: functional; parameters: scale not given: the % may be the effect or the level left; how it was run: as §2
Plasmodium falciparum [6] = assay: Cytocidal antimalarial activity against drug-sensitive Plasmodium falciparum HB3 intraerythrocytic stage; format: functional; conditions: read-out: LD50 (the source's name); how it was run: as §1
Plasmodium falciparum [7] = assay: Antimalarial activity against chloroquine-sensitive Plasmodium falciparum NF54 early gametocyte stage assessed as reduction in occurrence of gametocyte stages after 13 days at 0.14 uM by microscopy; format: functional, organism-based; how it was run: as §2
Plasmodium falciparum [8] = assay: Antimalarial activity against chloroquine-sensitive Plasmodium falciparum NF54 asexual stage after 72 hrs by alamar blue assay; format: functional, organism-based; conditions: NF54, 72 h
Plasmodium falciparum [9] = assay: Antimalarial activity against chloroquine-sensitive Plasmodium falciparum NF54 early gametocyte stage assessed as reduction in occurrence of asexual intraerythrocytic stages after 13 days at 0.14 uM by microscopy; format: functional, organism-based; how it was run: as §2

Row | Structure (SMILES) | IC50 (Plasmodium falciparum [1]) [µM] | IC100 (Plasmodium falciparum [2]) [µM] | IC50 (Plasmodium falciparum [2]) [µM] | IC50 (A2780) [µM] | LC50 (Plasmodium falciparum [3]) [µM] | Activity (Plasmodium falciparum [4]) | Activity (Plasmodium falciparum [5]) [%] | LC50 (Plasmodium falciparum [6]) [µM] | Activity (Plasmodium falciparum [7]) | IC50 (Plasmodium falciparum [8]) [µM] | Activity (Plasmodium falciparum [9])
1 | C[C@H]1[C@H](OC(=O)CCC(=O)O)O[C@@H]2O[C@@]3(C)CC[C@H]4[C@H](C)CC[C@@H]1[C@@]24OO3 [ARTESUNATE] | 2.3 | – | – | – | – | – | – | – | – | – | –
2 | COc1c(C)c(O)c(C(C)=O)c(O)c1Cc1c(O)c(C(C)=O)c(O)c(CC=C(C)C)c1OC [MALLOTOJAPONIN B] | – | 44 | 0.75 | 1.1 | 6.7 | Active | 80 | 14.6 | – | – | –
3 | COc1c(CC=C(C)C)c(O)c(C(C)=O)c(O)c1Cc1c(O)c(C(C)=O)c(O)c(CC=C(C)C)c1OC [MALLOTOJAPONIN C] | 3.6 | 39 | 0.14 | 1.3 | 0.8 | – | – | 0.81 | Active | 0.07 | Active
